Reference: ChEMBL document CHEMBL4130383, “Hydroxy-substituted trans-cinnamoyl derivatives as multifunctional tools in the context of Alzheimer's disease” (Eur J Med Chem, 2017)
Activity calls are given as the source filed them. The calls are words filed in the database; no cut-off is given here.

Legend:
[1] = target: T1, Glycogen synthase kinase-3 beta (Homo sapiens, UniProt P49841); assay: Inhibition of GSK3beta (unknown origin) at 50 uM using GSM substrate after 30 mins by Kinase-Glo reagent based luminescence assay relative to control
Outline: (§1)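 Buffer: 50 mM HEPES, 1 mM EDTA, 1 mM EGTA, 15 mM Mg acetate, pH 7.5. Enzyme 20 ng per well, GSM substrate 25 μM, ATP 1 μM, DMSO ≤1%. Incubated 30 min at 30 °C, then stopped with Kinase-Glo; luminescence read after 10 min. Activity normalised between no-inhibitor and […] total-inhibition controls. Single-point screen at 50 μM; IC50 by linear regression. Mean of two experiments, each in duplicate.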
Target sequence in this assay (P49841 whole entry, looked up): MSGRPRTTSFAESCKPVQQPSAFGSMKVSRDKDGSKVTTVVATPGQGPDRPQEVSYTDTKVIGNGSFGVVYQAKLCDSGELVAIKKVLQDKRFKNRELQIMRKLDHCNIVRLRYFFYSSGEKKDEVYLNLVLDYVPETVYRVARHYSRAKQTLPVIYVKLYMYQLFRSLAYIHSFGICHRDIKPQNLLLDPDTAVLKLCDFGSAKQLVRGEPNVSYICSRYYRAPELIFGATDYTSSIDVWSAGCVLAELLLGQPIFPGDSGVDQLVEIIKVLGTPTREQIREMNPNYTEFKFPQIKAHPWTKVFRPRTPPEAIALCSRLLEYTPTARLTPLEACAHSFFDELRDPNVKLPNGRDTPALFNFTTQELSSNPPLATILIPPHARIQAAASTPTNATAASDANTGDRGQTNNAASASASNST

[2] = Antioxidant activity assessed as inhibition rate constant for auto-oxidation of cumene initiated by AIMN in PhCl at 30 degC; type: functional
Outline: (§2)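 Oxygen-uptake measurement in a two-channel differential pressure apparatus. Air-saturated cumene (3.6 M) in chlorobenzene (1:1 v/v) with AIBN 0.05 M as thermal initiator, equilibrated against a reference solution holding excess 2,2,5,7,8-pentamethyl-6-chromanol. Antioxidant injected once O2 consumption was constant. k_inh fitted from the uninhibited and inhibited O2-consumption slopes.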

[3] = target: T2, Amyloid-beta precursor protein (Homo sapiens, UniProt P05067); assay: Inhibition of self-induced amyloid beta (1 to 42) (unknown origin) aggregation by thioflavin T-based fluorometric assay
Outline: (§3)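 HFIP-pretreated Aβ42 stock at 500 μM in CH3CN/0.3 mM Na2CO3/250 mM NaOH, diluted to 50 μM in 10 mM phosphate buffer pH 8.0 with 10 mM NaCl. Incubated at 30 °C with or without inhibitor at 50 μM (1:1 ratio); inhibitor blanks included. ThT fluorescence gave % inhibition. IC50 from concentrations giving 20–80% inhibition.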

[4] = Metal chelating activity assessed as compound-Cu2+ complex formation at 7.5 uM in presence of 0.5 to 2 equiv of Cu2+ by UV-Visible differential spectroscopic method
Outline: (§4)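 Stock solutions: 1 mM ligand and 1 mM CuCl2 in methanol, N2-purged. Fixed ligand (5–15 μM) titrated with CuCl2 up to 3 equivalents, deoxygenated, scanned 200–600 nm at room temperature in a 10 mm quartz cuvette against methanol. Ligand-only and metal-only spectra subtracted to give differential spectra, followed at 460 and 374 nm.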

[5] = Passive permeability of the compound at 100 uM after 6 hrs by PAMPA
[6] = target: T2, Amyloid-beta precursor protein; assay: Inhibition of self-induced amyloid beta (1 to 42) (unknown origin) aggregation at 50 uM by thioflavin T-based fluorometric assay relative to control; outline: as §3
[7] = Pro-oxidant activity in water assessed as auto-oxidation initiated by Cu+/Cu2+ couple in presence of H2O2; type: toxicity; settings: buffer
[8] = target: T3, Protein-glutamine gamma-glutamyltransferase (Homo sapiens, UniProt P21980); assay: Inhibition recombinant human TG2 using N-CbzGlu(gamma-p-nitrophenylester)Gly as substrate after 10 mins
T3 sequence (P21980 whole entry): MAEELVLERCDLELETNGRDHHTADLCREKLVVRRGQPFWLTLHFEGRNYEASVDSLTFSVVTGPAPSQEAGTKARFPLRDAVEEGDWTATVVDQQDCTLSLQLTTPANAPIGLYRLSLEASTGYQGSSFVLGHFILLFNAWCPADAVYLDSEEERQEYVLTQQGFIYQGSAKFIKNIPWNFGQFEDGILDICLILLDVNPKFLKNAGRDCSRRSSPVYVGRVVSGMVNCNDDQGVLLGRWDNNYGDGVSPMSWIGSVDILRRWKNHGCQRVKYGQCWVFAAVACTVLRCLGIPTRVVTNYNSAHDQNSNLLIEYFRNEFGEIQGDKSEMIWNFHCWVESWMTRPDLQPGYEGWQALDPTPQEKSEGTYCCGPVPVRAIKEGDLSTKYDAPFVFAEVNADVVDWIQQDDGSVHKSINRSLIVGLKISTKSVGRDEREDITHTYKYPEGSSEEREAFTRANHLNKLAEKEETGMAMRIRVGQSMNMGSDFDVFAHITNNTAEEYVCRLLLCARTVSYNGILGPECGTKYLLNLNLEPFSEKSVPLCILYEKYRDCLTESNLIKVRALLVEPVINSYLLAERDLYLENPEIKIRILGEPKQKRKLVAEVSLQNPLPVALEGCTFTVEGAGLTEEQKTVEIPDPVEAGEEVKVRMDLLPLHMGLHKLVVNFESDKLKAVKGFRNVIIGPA

[9] = tested on: Cortical neurone; assay: Cytotoxicity against Sprague-Dawley rat primary cortical neurons assessed as reduction in cell viability up to 50 uM after 24 hrs by MTT assay; type: cell-based
Outline: (§5)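 Immature E17 primary cortical neurons plated at 10^6 cells/ml. At DIV1, rinsed and given increasing compound concentrations, with or without 5 mM glutamate added at the same time. Viability by MTT after 24 h, across three neuronal preparations. Two-way ANOVA with Bonferroni post hoc test.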

[10] = target: T1, Glycogen synthase kinase-3 beta; assay: Inhibition of GSK3beta (unknown origin) using GSM substrate after 30 mins by Kinase-Glo reagent based luminescence assay; outline: as §1
Target sequence in this assay (P49841 whole entry): as the sequence (P49841 whole entry, looked up) above

[11] = target: T2, Amyloid-beta precursor protein; assay: Inhibition of self-induced amyloid beta (1 to 42) (unknown origin) aggregation by thioflavin T-based fluorometric assay relative to control; settings: concentration not given here; outline: as §3
[12] = Antioxidant activity assessed as inhibition of auto-oxidation of cumene initiated by AIMN in PhCl at 30 degC relative to ethyl ferulate; type: functional; settings: for inhibition: dose or concentration not given here; outline: as §2
[13] = Antioxidant activity in pH 7.4 phosphate buffer assessed as inhibition rate constant for auto-oxidation of THF initiated by AAPH at 30 degC
[14] = target: Luciferin 4-monooxygenase (Photinus pyralis) (UniProt P08659); assay: Inhibition of firefly luciferase activity up to 3 mM after 30 mins by luminescence assay
Outline: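 Luciferase interference check: the Kinase-Glo luminescence read-out was run without GSK-3β, with compound up to 3 mM.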

[15] = tested on: Cortical neurone; assay: Neuroprotective activity against glutamate-induced oxidative stress in Sprague-Dawley rat primary cortical neurons assessed as reduction in cell death at 12.5 to 50 uM after 24 hrs by MTT assay; type: functional, cell-based; settings: prague-Dawley; outline: as §5
[16] = Metal chelating activity assessed as compound-Cu2+ complex formation at 7.5 uM by UV-Visible differential spectroscopic method; outline: as §4
[17] = Antioxidant activity assessed as inhibition of auto-oxidation of cumene initiated by AIMN in PhCl at 30 degC relative to caffeic acid; type: functional; outline: as §2

T2 sequence (P05067 whole entry): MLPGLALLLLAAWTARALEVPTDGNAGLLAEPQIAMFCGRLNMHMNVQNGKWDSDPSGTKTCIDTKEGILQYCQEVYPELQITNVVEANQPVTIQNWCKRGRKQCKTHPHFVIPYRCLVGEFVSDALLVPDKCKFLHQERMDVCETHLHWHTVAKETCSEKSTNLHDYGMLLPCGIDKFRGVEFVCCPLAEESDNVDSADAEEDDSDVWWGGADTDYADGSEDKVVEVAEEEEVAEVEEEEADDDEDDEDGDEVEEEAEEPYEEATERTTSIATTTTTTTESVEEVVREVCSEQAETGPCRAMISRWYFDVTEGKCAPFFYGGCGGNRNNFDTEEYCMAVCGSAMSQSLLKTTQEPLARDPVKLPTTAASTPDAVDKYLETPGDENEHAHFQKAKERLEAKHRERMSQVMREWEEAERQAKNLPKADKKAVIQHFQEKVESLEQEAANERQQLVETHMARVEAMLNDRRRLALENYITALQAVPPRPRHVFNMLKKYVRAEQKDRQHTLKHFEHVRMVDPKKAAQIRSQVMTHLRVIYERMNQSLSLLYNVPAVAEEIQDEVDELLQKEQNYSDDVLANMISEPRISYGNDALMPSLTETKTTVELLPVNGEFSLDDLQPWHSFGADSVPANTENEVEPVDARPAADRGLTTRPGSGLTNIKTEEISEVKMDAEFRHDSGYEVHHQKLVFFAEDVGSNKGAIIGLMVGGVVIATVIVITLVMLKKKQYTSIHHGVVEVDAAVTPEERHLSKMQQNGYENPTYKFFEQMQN
Sequence of Luciferin 4-monooxygenase (Photinus pyralis) (P08659 whole entry): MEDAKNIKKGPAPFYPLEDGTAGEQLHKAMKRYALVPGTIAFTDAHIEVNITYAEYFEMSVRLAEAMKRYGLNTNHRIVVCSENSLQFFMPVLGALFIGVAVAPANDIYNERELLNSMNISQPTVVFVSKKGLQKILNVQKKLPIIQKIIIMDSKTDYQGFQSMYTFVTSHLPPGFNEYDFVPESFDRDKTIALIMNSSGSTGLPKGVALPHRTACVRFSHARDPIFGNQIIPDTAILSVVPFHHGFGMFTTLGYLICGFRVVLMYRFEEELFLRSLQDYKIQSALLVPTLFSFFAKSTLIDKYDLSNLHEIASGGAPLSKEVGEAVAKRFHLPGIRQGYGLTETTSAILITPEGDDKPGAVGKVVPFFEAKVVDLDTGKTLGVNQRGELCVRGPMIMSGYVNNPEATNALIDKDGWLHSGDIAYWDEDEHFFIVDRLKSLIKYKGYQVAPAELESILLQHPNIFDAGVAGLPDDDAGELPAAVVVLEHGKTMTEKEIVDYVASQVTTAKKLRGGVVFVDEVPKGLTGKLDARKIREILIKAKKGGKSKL

Structure (SMILES)	inhibition [1]	K [2]	IC50 [3]	inhibition [6]	IC50 [8]	further results
CCOC(=O)/C=C/c1ccc(O)c(OC)c1	21.4%	4.6 ×10³ /M/s				
O=C(O)/C=C/c1ccc(O)c(O)c1		2.9 ×10⁵ /M/s				
O=c1c(O)c(-c2ccc(O)c(O)c2)oc2cc(O)cc(O)c12		5 ×10⁵ /M/s				
OCCc1ccc(O)c(O)c1		8 ×10⁵ /M/s				
O=C(O)/C=C/c1cccc(O)c1			> 100 µM			
O=C(/C=C/c1ccc(O)c(O)c1)c1cccnc1	100%	6.8 ×10⁵ /M/s	9 µM	91.5%	1000 µM	Activity [4]: Active; Papp at 6 h, 100 µM [5]: 5.5 ×10⁻⁶ cm/s; Activity [7]: Not Active; Activity [9]: Non-Toxic; IC50 [10]: 24.4 µM; inhibition [11]: 20 to 80%; fold change (FC) [12]: 150; K [13]: 3.2 ×10⁵ /M/s; inhibition [14]: inactive; Activity [15]: Active; Activity [16]: Active; fold change (FC) [17]: > 2
COc1cc(/C=C/C(=O)O)ccc1O [FERULATE]			> 100 µM			
C=CCSC(=O)/C=C/c1ccc(O)c(O)c1			12.5 µM			
O=C(/C=C/c1ccc(O)cc1)c1cccnc1	25.2%	5.7 ×10³ /M/s		21.5%	> 2000 µM	
O=C(/C=C/c1cccc(O)c1)c1cccnc1	43.5%	1.5 ×10³ /M/s		5.8%	266 µM	Papp at 6 h, 100 µM [5]: 6.5 ×10⁻⁶ cm/s
CCOc1cc(/C=C/C(=O)c2cccnc2)ccc1O	39.5%	6.1 ×10³ /M/s		18.8%	484 µM	inhibition [12]: 33%
COc1cc(/C=C/C(=O)c2cccnc2)ccc1O	37.2%	7.1 ×10³ /M/s		17.5%	688 µM	Papp at 6 h, 100 µM [5]: 9.9 ×10⁻⁶ cm/s; inhibition [12]: 54%
